Data from ChEMBL document CHEMBL1152541, “Staurosporine tethered peptide ligands that target cAMP-dependent protein kinase (PKA): optimization and selectivity profiling” (Bioorg Med Chem, 2009).
*1 amine or outer side, *2 acyl side, *3 side chain or, on linkers, in order; H or OH if unused. Where a SMILES comes first, the peptide text is derived from it. Bridges are numbered along the chain shown (N, C = ends). [ ]: non-standard residue; d: D form. The star is where a group is joined. Staurosporine = CO[C@@H]1[C@H](N(C)*)C[C@H]2O[C@]1(C)n1c3ccccc3c3c4c(c5c6ccccc6n2c5c31)C(=O)NC4; Suc = O=C(CCC(=O)[*:2])[*:1]; Dap = NC[C@H](N)C(=O)O; βAla = NCCC(=O)O

Experiments:
[1] = target: Tyrosine-protein kinase BTK (Homo sapiens) (UniProt Q06187); experiment: Binding affinity to human BTK at 500 nM by cell-based competition binding assay relative to control in presence of DTT
Procedure, shortened: (§1)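 Kinase binding profiling ran on a commercial (Ambit) competitive binding screen against a panel of 90 kinases. The screen used reducing conditions with 7.5 mM DTT. To withstand the DTT, the bivalent ligand was tested as its amide isostere, with the disulfide replaced. A staurosporine derivative carrying a 3 β-alanine linker was run as the reference compound.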

[2] = target: T1, Tyrosine-protein kinase ZAP-70 (Homo sapiens) (UniProt P43403); experiment: Binding affinity to human ZAP70 at 500 nM by cell-based competition binding assay relative to control in presence of DTT
T1 sequence (whole entry): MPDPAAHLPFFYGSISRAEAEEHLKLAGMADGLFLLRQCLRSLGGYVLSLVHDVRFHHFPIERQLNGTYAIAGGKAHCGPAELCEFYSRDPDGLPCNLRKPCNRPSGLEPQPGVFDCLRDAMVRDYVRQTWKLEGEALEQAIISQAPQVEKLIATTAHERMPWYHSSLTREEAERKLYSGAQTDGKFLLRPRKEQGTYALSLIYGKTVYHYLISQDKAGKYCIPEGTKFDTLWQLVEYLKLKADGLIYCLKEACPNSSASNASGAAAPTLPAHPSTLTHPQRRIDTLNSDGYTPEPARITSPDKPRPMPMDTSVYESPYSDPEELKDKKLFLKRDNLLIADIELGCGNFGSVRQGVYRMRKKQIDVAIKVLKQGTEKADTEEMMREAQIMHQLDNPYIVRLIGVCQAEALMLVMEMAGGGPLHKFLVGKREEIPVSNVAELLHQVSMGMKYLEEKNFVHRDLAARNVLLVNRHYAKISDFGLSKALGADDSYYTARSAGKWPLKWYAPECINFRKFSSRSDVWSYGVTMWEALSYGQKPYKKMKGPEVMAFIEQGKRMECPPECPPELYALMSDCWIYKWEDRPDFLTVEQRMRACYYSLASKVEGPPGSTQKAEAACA

[3] = target: Macrophage colony-stimulating factor 1 receptor (Homo sapiens) (UniProt P07333); experiment: Binding affinity to human CSF1R at 500 nM by cell-based competition binding assay relative to control in presence of DTT
Procedure, shortened: (§2)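 Commercial (Ambit) competitive kinase-binding panel of 90 kinases measured the binding profile. Run under reducing conditions of 7.5 mM DTT. Binding is expressed relative to control.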

[4] = target: Proto-oncogene tyrosine-protein kinase receptor Ret (Homo sapiens) (UniProt P07949); experiment: Binding affinity to human RET at 500 nM by cell-based competition binding assay relative to control in presence of DTT
[5] = target: Serine/threonine-protein kinase 32C (Homo sapiens) (UniProt Q86UX6); experiment: Binding affinity to human YANK3 at 500 nM by cell-based competition binding assay relative to control in presence of DTT
[6] = target: RAC-beta serine/threonine-protein kinase (Homo sapiens) (UniProt P31751); experiment: Binding affinity to human AKT2 at 200 nM by cell-based competition binding assay relative to control in presence of DTT; procedure, shortened: as §1
[7] = target: Macrophage colony-stimulating factor 1 receptor (Homo sapiens) (UniProt P07333); experiment: Binding affinity to human CSF1R at 200 nM by cell-based competition binding assay relative to control in presence of DTT; procedure, shortened: as §2
[8] = target: Dual specificity mitogen-activated protein kinase kinase 1 (Homo sapiens) (UniProt Q02750); experiment: Binding affinity to human MEK1 at 200 nM by cell-based competition binding assay relative to control in presence of DTT
Procedure, shortened: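 Kinase binding profile from a commercial panel of 90 kinases, run as a competitive binding assay. The panel was screened under reducing conditions of 7.5 mM DTT. Signal was compared with the untreated control.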

[9] = target: Cyclin-dependent kinase 3 (Homo sapiens) (UniProt Q00526); experiment: Binding affinity to human CDK3 at 50 nM by cell-based competition binding assay relative to control in presence of DTT; procedure, shortened: as §1
[10] = target: Proto-oncogene tyrosine-protein kinase Src (Homo sapiens) (UniProt P12931); experiment: Binding affinity to human SRC at 50 nM by cell-based competition binding assay relative to control in presence of DTT
[11] = target: T2, Bone morphogenetic protein receptor type-2 (Homo sapiens) (UniProt Q13873); experiment: Binding affinity to human BMPR2 at 50 nM by cell-based competition binding assay relative to control in presence of DTT; procedure, shortened: as §1
T2 sequence (whole entry): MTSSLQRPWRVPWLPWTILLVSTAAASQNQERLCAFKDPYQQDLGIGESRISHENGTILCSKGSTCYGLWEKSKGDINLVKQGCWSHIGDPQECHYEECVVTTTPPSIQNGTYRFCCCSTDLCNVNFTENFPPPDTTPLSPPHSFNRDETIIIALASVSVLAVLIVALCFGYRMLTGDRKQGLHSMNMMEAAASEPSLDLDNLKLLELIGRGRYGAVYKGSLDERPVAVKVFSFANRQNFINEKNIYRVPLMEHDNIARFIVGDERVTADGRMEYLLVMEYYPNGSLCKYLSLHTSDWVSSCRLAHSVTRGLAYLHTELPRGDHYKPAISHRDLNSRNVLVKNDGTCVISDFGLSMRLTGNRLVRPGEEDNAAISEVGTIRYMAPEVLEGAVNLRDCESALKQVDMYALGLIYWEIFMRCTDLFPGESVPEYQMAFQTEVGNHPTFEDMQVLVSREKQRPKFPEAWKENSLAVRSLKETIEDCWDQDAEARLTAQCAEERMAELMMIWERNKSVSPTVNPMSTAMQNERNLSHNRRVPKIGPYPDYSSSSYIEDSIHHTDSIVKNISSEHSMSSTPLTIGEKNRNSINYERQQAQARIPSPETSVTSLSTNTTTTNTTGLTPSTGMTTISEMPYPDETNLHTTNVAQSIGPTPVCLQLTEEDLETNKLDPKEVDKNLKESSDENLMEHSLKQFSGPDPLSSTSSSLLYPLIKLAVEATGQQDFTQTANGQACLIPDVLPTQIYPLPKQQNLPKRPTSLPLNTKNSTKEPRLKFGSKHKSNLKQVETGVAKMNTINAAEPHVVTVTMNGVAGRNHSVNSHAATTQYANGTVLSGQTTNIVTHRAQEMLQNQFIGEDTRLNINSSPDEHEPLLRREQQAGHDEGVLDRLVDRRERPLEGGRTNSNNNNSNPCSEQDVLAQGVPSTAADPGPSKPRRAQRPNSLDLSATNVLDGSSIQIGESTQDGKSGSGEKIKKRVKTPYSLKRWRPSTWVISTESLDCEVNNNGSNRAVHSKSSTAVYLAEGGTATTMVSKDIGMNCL

[12] = target: Mitogen-activated protein kinase 10 (Homo sapiens) (UniProt P53779); experiment: Binding affinity to human JNK3 at 50 nM by cell-based competition binding assay relative to control in presence of DTT
Procedure, shortened: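 Competition binding screen (Ambit) across a panel of 90 kinases, scoring test ligand displacement of each kinase's binding relative to control. The screen ran under reducing conditions with 7.5 mM DTT.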

Macrophage colony-stimulating factor 1 receptor (Homo sapiens), sequence (P07333 whole entry): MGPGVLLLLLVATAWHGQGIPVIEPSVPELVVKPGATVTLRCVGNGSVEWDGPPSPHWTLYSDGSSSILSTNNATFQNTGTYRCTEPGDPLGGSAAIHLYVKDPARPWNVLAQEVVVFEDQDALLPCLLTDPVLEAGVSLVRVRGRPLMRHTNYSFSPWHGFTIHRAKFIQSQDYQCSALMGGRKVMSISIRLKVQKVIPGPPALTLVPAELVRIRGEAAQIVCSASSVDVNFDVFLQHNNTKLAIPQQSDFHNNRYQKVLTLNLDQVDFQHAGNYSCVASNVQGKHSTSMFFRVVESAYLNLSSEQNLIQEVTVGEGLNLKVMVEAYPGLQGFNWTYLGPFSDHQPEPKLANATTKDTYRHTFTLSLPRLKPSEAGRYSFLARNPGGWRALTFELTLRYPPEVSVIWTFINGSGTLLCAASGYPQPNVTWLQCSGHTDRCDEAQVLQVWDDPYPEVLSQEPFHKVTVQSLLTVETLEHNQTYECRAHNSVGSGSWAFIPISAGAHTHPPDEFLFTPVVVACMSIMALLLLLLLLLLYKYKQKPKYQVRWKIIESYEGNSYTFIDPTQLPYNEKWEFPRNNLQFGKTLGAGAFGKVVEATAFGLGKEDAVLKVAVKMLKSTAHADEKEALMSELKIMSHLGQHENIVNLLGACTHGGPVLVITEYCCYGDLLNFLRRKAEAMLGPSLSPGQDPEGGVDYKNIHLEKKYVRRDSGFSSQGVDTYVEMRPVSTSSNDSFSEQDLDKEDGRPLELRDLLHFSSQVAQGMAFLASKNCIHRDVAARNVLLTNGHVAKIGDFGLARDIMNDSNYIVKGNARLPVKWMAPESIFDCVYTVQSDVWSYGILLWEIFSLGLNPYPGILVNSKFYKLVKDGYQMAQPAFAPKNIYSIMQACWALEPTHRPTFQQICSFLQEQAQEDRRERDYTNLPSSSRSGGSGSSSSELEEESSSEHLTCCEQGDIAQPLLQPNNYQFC
Serine/threonine-protein kinase 32C (Homo sapiens), sequence (Q86UX6 whole entry): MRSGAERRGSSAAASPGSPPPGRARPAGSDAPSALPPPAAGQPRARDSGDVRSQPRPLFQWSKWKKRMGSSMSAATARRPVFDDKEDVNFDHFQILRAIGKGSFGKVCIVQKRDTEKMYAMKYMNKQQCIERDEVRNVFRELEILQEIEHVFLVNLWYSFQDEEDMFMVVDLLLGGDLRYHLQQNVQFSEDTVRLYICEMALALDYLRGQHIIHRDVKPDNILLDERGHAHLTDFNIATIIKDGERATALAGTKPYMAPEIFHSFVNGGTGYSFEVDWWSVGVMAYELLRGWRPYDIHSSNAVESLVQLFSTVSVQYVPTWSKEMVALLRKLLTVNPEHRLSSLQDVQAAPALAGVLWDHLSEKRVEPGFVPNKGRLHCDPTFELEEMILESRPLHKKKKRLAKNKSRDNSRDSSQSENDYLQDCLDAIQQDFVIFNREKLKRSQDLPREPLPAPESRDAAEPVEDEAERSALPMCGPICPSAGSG
Tyrosine-protein kinase BTK (Homo sapiens), sequence (Q06187 whole entry): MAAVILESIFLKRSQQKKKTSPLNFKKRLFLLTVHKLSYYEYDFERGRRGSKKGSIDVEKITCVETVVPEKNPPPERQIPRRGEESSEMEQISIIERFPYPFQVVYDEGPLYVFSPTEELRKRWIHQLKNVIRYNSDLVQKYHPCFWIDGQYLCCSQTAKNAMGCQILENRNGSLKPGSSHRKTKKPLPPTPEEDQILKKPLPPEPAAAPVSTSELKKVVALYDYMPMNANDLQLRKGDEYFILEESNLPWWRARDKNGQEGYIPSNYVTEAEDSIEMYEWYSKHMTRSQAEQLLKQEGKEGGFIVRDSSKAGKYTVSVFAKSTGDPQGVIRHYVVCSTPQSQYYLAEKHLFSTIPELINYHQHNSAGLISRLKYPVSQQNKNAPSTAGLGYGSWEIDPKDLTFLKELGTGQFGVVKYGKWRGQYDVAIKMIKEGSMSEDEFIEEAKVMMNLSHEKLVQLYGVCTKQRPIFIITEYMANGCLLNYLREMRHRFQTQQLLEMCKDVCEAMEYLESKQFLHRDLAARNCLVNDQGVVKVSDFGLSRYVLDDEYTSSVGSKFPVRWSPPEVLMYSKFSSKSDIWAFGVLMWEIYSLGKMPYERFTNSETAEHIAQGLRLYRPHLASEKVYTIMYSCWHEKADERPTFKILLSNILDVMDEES
Proto-oncogene tyrosine-protein kinase Src (Homo sapiens), sequence (P12931 2-536 limits assumed): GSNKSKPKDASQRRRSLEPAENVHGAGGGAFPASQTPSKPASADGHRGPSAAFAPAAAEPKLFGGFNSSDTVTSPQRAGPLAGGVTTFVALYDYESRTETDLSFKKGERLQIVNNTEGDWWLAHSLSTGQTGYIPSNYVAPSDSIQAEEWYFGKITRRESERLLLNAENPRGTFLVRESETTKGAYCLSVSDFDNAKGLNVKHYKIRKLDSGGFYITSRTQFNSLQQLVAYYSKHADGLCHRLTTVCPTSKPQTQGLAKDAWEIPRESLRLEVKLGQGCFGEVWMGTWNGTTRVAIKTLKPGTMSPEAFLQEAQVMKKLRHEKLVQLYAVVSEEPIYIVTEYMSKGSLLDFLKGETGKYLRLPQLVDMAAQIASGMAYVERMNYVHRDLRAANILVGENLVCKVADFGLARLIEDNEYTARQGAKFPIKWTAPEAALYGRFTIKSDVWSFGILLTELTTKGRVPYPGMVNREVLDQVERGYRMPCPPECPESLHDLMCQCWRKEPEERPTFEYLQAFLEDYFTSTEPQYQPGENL
Mitogen-activated protein kinase 10 (Homo sapiens), sequence (P53779 whole entry): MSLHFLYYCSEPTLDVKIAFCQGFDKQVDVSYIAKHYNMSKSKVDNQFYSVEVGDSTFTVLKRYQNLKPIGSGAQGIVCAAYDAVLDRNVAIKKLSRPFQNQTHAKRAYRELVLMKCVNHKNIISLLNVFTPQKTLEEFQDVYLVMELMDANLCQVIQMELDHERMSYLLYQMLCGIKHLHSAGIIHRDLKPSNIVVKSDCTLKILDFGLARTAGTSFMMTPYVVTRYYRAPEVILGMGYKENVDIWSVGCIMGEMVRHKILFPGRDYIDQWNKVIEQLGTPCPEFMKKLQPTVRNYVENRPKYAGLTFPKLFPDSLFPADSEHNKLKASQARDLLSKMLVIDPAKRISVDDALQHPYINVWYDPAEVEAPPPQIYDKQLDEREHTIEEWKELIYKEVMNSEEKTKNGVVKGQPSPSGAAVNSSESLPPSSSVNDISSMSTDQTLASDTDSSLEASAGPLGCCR
Proto-oncogene tyrosine-protein kinase receptor Ret (Homo sapiens), sequence (P07949 whole entry): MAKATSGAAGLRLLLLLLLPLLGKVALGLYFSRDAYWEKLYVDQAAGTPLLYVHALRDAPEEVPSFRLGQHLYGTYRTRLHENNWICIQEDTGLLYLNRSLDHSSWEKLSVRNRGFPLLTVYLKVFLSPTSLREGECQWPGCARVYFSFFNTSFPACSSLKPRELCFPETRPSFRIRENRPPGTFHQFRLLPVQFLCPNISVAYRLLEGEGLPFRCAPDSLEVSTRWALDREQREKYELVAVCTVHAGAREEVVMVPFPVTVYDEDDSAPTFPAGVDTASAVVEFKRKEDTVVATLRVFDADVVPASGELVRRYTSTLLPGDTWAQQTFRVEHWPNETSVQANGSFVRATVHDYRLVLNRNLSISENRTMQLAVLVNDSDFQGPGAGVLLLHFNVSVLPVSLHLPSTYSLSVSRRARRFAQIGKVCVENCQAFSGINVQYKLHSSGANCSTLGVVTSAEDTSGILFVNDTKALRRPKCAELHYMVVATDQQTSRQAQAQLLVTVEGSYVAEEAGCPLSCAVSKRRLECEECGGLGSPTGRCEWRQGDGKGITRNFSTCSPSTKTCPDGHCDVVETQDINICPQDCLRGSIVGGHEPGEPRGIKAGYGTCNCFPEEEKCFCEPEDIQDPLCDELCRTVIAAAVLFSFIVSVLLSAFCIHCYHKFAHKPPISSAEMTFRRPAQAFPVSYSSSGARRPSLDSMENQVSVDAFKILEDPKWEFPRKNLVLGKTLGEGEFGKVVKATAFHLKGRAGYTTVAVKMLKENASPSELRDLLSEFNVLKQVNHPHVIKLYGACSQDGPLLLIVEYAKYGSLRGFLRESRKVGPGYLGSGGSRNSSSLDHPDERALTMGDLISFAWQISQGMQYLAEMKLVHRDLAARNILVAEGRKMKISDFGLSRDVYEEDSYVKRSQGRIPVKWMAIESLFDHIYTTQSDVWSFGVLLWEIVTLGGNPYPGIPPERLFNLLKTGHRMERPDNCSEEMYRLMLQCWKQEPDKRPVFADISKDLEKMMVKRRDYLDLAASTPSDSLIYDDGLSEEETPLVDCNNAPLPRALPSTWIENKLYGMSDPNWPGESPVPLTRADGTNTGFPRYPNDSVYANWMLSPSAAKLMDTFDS
RAC-beta serine/threonine-protein kinase (Homo sapiens), sequence (P31751 whole entry): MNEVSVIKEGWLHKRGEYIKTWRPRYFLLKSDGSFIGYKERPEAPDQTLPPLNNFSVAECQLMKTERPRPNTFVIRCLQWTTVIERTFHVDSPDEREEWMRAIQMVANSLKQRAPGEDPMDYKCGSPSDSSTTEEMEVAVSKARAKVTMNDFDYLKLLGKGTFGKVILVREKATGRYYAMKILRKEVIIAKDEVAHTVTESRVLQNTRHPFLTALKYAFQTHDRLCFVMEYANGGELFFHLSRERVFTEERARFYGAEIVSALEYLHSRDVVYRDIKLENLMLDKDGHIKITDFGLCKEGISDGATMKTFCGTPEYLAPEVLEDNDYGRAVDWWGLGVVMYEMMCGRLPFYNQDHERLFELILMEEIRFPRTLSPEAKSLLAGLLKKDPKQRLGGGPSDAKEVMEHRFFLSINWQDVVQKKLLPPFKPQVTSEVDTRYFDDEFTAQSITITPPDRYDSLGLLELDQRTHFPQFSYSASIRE
Cyclin-dependent kinase 3 (Homo sapiens), sequence (Q00526 whole entry, looked up): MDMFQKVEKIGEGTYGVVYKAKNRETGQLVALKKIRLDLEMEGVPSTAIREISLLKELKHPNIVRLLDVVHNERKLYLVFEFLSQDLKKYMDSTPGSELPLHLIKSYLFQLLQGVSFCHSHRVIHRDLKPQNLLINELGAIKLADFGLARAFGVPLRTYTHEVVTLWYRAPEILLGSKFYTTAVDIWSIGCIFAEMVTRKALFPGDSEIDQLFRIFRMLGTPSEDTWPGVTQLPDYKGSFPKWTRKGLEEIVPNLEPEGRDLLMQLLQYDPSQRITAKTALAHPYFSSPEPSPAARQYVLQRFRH

CO[C@@H]1[C@H](N(C)C(=O)CCC(=O)NCCC(=O)NCCC(=O)NCCC(N)=O)C[C@H]2O[C@]1(C)n1c3ccccc3c3c4c(c5c6ccccc6n2c5c31)C(=O)NC4
Activity [1]: 31% | Activity [2]: 2.2% | Activity [3]: 22% | Activity [4]: 5.6% | Activity [5]: 100%

CO[C@@H]1[C@H](N(C)C(=O)CCC(=O)NCCC(=O)NCCC(=O)NCCC(=O)NCCC(=O)NCCC(=O)NCCC(=O)NCCC(=O)N[C@H]2CSSC[C@@H](C(=O)NCC(N)=O)NC(=O)CNC(=O)[C@H](Cc3ccccc3)NC(=O)[C@H](C(C)C)NC(=O)[C@H](CCCNC(=N)N)NC(=O)[C@H](Cc3ccccc3)NC(=O)[C@H](C(C)C)NC2=O)C[C@H]2O[C@]1(C)n1c3ccccc3c3c4c(c5c6ccccc6n2c5c31)C(=O)NC4 ({Staurosporine-Suc-βAla-βAla-βAla-βAla-βAla-βAla-βAla}-CVFRVFGCG-NH2; disulfide 1-8)
Activity [6]: 100% | Activity [7]: 44% | Activity [8]: 100%

CO[C@@H]1[C@H](N(C)C(=O)CCC(=O)NCCC(=O)NCCC(=O)NCCC(=O)NCCC(=O)NCCC(=O)NCCC(=O)NCCC(=O)N[C@H]2CNC(=O)C[C@@H](C(N)=O)NC(=O)CNC(=O)[C@H](Cc3ccccc3)NC(=O)[C@H](C(C)C)NC(=O)[C@H](CCCNC(=N)N)NC(=O)[C@H](Cc3ccccc3)NC(=O)[C@H](C(C)C)NC2=O)C[C@H]2O[C@]1(C)n1c3ccccc3c3c4c(c5c6ccccc6n2c5c31)C(=O)NC4 ({Staurosporine-Suc-βAla-βAla-βAla-βAla-βAla-βAla-βAla}-[Dap]VFRVFGD-NH2; lactam 1-8)
Activity [9]: 100% | Activity [10]: 100% | Activity [11]: 99% | Activity [12]: 85%
